{
  "source": "ChEMBL document CHEMBL3734683",
  "about": "“Synthesis and pharmacological screening of a large library of 1,3,4-thiadiazolines as innovative therapeutic tools for the treatment of prostate cancer and melanoma” (2015)",
  "key": {"[1]": {"test": "Cytotoxicity against human PC3 cells assessed as cell viability at 100 nM after 72 hrs by tryphan blue staining-based microscopy (reference value: 95 to 98 %)", "assay_type": "functional", "conditions": "PC-3, 72 h, read-out: Activity"}, "[2]": {"test_system": "PC-3", "test": "Antiproliferative activity against human PC3 cells assessed as reduction in cell viability at 0.5 to 100 uM after 72 hrs by MTT assay", "assay_type": "functional, cell-based", "summary_of_the_method": "(§1)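 Cells plated, compound added after 24 h (DMSO dilution into culture medium), in triplicate; after 72 h, MTT added for 4 h. Controls were cells in medium alone; blanks were medium-only wells. Viability expressed as percent of viable cells versus control, mean of at least three independent assays.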"}, "[3]": {"test_system": "SK-MEL-28", "test": "Antiproliferative activity against human SK-MEL-28 cells assessed as reduction in cell viability at 5 to 50 uM after 72 hrs by MTT assay", "assay_type": "functional, cell-based", "summary_of_the_method": "as §1"}, "[4]": {"test_system": "SK-MEL-5", "test": "Antiproliferative activity against human SK-MEL-5 cells assessed as reduction in cell viability at 5 to 50 uM after 72 hrs by MTT assay", "assay_type": "functional, cell-based", "summary_of_the_method": "as §1"}, "[5]": {"test": "Cell cycle arrest in human PC3 cells assessed as accumulation at G2/M phase at 5 uM after 24 hrs by propidium iodide staining-based FACS analysis", "assay_type": "functional", "conditions": "PC-3"}, "[6]": {"test_system": "PC-3", "test": "Reduction in cyclin D1 protein level in human PC3 cells at 5 uM after 24 hrs by RT-PCR analysis relative to control", "assay_type": "functional, cell-based"}, "[7]": {"test_system": "SK-MEL-28", "test": "Reduction in cyclin D1 mRNA expression in human SK-MEL-28 cells at 5 uM after 24 hrs by RT-PCR analysis relative to control"}, "[8]": {"test_system": "SK-MEL-5", "test": "Cell cycle arrest in human SK-MEL-5 cells assessed as accumulation at G2/M phase at 5 uM after 24 hrs by propidium iodide staining-based FACS analysis", "assay_type": "functional"}, "[9]": {"test_system": "SK-MEL-28", "test": "Cell cycle arrest in human SK-MEL-28 cells assessed as accumulation at G2/M phase at 5 uM after 24 hrs by propidium iodide staining-based FACS analysis", "assay_type": "functional"}, "[10]": {"test_system": "SK-MEL-5", "test": "Reduction in cyclin D1 protein level in human SK-MEL-5 cells at 5 uM after 24 hrs by RT-PCR analysis relative to control", "assay_type": "functional, cell-based"}, "[11]": {"test": "Cell cycle arrest in human PC3 cells assessed as accumulation of cells with 4N DNA at 5 uM after 96 hrs by propidium iodide staining-based FACS analysis", "assay_type": "functional", "conditions": "PC-3"}, "[12]": {"test_system": "SK-MEL-28", "test": "Cell cycle arrest in human SK-MEL-28 cells assessed as accumulation of cells with 4N DNA at 5 uM after 96 hrs by propidium iodide staining-based FACS analysis", "assay_type": "functional"}, "[13]": {"test": "Cytotoxicity against human PC3 cells assessed as cell viability at 5 uM after 72 hrs by tryphan blue staining based microscopy (reference value: 95 to 98 %)", "assay_type": "functional", "conditions": "PC-3, 72 h, read-out: Activity"}, "[14]": {"test_system": "SK-MEL-5", "test": "Cell cycle arrest in human SK-MEL-5 cells assessed as accumulation of cells with 4N DNA at 5 uM after 96 hrs by propidium iodide staining-based FACS analysis", "assay_type": "functional"}},
  "note": "Active and inactive are the calls of the source. The calls are words filed in the database; no cut-off is given here.",
  "data": [
    {"smiles": "CC(=O)O[C@@]12CO[C@@H]1C[C@H](O)[C@@]1(C)C(=O)[C@H](O)C3=C(C)[C@@H](OC(=O)[C@H](O)[C@@H](NC(=O)OC(C)(C)C)c4ccccc4)C[C@@](O)([C@@H](OC(=O)c4ccccc4)[C@H]21)C3(C)C", "note": "[DOCETAXEL ANHYDROUS]", "values": [
      {"measurement": "viability at 0.1 µM", "setting": "[1]", "result": 32, "unit": "%"}
    ]},
    {"smiles": "CC(=O)NC1=NN(C(C)=O)C(C)(c2ccc(OC(C)=O)cc2)S1", "note": "(stereo not given)", "values": [
      {"measurement": "Activity", "setting": "[2]", "result": "Active"}
    ]},
    {"smiles": "CC(=O)NC1=NN(C(C)=O)C(C)(c2ccccn2)S1", "note": "(stereo not given)", "values": [
      {"measurement": "Activity", "setting": "[2]", "result": "Active"}
    ]},
    {"smiles": "C=CCCC1(C)SC(NC(=O)CC)=NN1C(=O)CC", "note": "(stereo not given)", "values": [
      {"measurement": "Activity", "setting": "[3]", "result": "Active"},
      {"measurement": "Activity", "setting": "[4]", "result": "Active"}
    ]},
    {"smiles": "CCC1(c2ccccc2)SC(NC(C)=O)=NN1C(C)=O", "note": "(stereo not given)", "values": [
      {"measurement": "Activity", "setting": "[5]", "result": "Active"},
      {"measurement": "Activity", "setting": "[6]", "result": "Active"},
      {"measurement": "Activity", "setting": "[2]", "result": "Active"},
      {"measurement": "Activity", "setting": "[3]", "result": "Active"},
      {"measurement": "Activity", "setting": "[7]", "result": "Active"},
      {"measurement": "Activity", "setting": "[8]", "result": "Active"},
      {"measurement": "Activity", "setting": "[9]", "result": "Active"},
      {"measurement": "Activity", "setting": "[4]", "result": "Active"},
      {"measurement": "Activity", "setting": "[10]", "result": "Active"},
      {"measurement": "Activity", "setting": "[11]", "result": "Active"},
      {"measurement": "Activity", "setting": "[12]", "result": "Active"},
      {"measurement": "viability at 5 µM", "setting": "[13]", "result": 18, "unit": "%"},
      {"measurement": "Activity", "setting": "[14]", "result": "Active"}
    ]},
    {"smiles": "CC(=O)NC1=NN(C(C)=O)C(C)(c2cccs2)S1", "note": "(stereo not given)", "values": [
      {"measurement": "Activity", "setting": "[2]", "result": "Active"}
    ]},
    {"smiles": "CCCCC1(CC)SC(NC(=O)CC)=NN1C(=O)CC", "note": "(stereo not given)", "values": [
      {"measurement": "Activity", "setting": "[2]", "result": "Active"}
    ]},
    {"smiles": "CC(=O)NC1=NN(C(C)=O)C(C)(c2cc(F)ccc2F)S1", "note": "(stereo not given)", "values": [
      {"measurement": "Activity", "setting": "[2]", "result": "Active"}
    ]},
    {"smiles": "CC(=O)NC1=NN(C(C)=O)C(C)(c2ccccc2)S1", "note": "(stereo not given)", "values": [
      {"measurement": "Activity", "setting": "[5]", "result": "Active"},
      {"measurement": "Activity", "setting": "[6]", "result": "Active"},
      {"measurement": "Activity", "setting": "[2]", "result": "Active"},
      {"measurement": "Activity", "setting": "[3]", "result": "Active"},
      {"measurement": "Activity", "setting": "[7]", "result": "Active"},
      {"measurement": "Activity", "setting": "[8]", "result": "Active"},
      {"measurement": "Activity", "setting": "[9]", "result": "Active"},
      {"measurement": "Activity", "setting": "[4]", "result": "Active"},
      {"measurement": "Activity", "setting": "[10]", "result": "Active"},
      {"measurement": "Activity", "setting": "[11]", "result": "Active"},
      {"measurement": "Activity", "setting": "[12]", "result": "Active"},
      {"measurement": "viability at 5 µM", "setting": "[13]", "result": 25, "unit": "%"},
      {"measurement": "Activity", "setting": "[14]", "result": "Active"}
    ]},
    {"smiles": "CC1(c2ccccc2)SC(NC(=O)C(Cl)Cl)=NN1C(=O)C(Cl)Cl", "note": "(stereo not given)", "values": [
      {"measurement": "Activity", "setting": "[2]", "result": "Active"},
      {"measurement": "Activity", "setting": "[3]", "result": "Active"},
      {"measurement": "Activity", "setting": "[4]", "result": "Active"}
    ]},
    {"smiles": "CCC(=O)NC1=NN(C(=O)CC)C(CC)(c2ccccc2)S1", "note": "(stereo not given)", "values": [
      {"measurement": "Activity", "setting": "[2]", "result": "Active"}
    ]},
    {"smiles": "CC(=O)NC1=NN(C(C)=O)C(C)(c2cccnc2)S1", "note": "(stereo not given)", "values": [
      {"measurement": "Activity", "setting": "[3]", "result": "Active"},
      {"measurement": "Activity", "setting": "[4]", "result": "Active"}
    ]}
  ]
}
